Results published in paper PMC10100262 (Chemmedchem, 2022).

Key:
Determination of log D = assay type: physicochemical; conditions: pH 7.4
How it was run: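 68Ga-labeled peptide conjugate, molar activity adjusted to 1 GBq/μmol, 0.7–1 MBq per test. Partitioned between 1-octanol and 0.05 M phosphate buffer pH 7.4 by vigorous shaking for 2 min. Phases separated by centrifugation; equal aliquots of each phase γ-counted. Run thrice, each in triplicate.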

[1] = assay type: in vitro ADME; conditions: pooled human serum, 37 °C; activity in precipitated serum protein pellet
How it was run: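 68Ga-labeled peptide conjugate (20–25 MBq; molar activity set to 1 GBq/μmol) incubated in pooled human serum at 37 °C. Samples taken at 15-min intervals into an equal volume of ice-cold ethanol, held 1 min on ice and centrifuged 90 s. Activity measured in pellet and supernatant; supernatant analyzed by radio-HPLC. Three experiments per radioligand.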

SMILES	logD (Determination of log D; 1‐octanol/phosphate buffer)	protein‐associated activity (protein‐bound activity fraction) [1] [%]	logD (Determination of log D)
C[C@@H](O)[C@H](NC(=O)[C@@H]1CSSC[C@H](NC(=O)[C@@H](Cc2ccccc2)NC(=O)CN2CCN(CC(=O)O)CCN(CC(=O)O)CCN(CC(=O)O)CC2)C(=O)N[C@@H](Cc2ccc(O)cc2)C(=O)N[C@H](Cc2c[nH]c3ccccc23)C(=O)N[C@@H](CCCCN)C(=O)N[C@@H]([C@@H](C)O)C(=O)N1)C(=O)O [[^68Ga]Ga‐8, metal not drawn]	-4.09 ± 0.07	19.7±2.2	–
C[C@@H](O)[C@H](NC(=O)[C@@H]1CSSC[C@H](NC(=O)[C@@H](Cc2ccccc2)NC(=O)CC[C@H](C(=O)O)N2CCN(CC(=O)O)CCN(CC(=O)O)CC2)C(=O)N[C@@H](Cc2ccc(O)cc2)C(=O)N[C@H](Cc2c[nH]c3ccccc23)C(=O)N[C@@H](CCCCN)C(=O)N[C@@H]([C@@H](C)O)C(=O)N1)C(=O)O [[^68Ga]Ga‐10, metal not drawn]	-3.72 ± 0.02	16.9±3.5	–
C[C@@H](O)[C@H](NC(=O)[C@@H]1CSSC[C@H](NC(=O)[C@@H](Cc2ccccc2)NC(=O)CCC(C(=O)O)N2CCN(CC(=O)O)CCN(CC(=O)O)CCN(CC(=O)O)CC2)C(=O)N[C@@H](Cc2ccc(O)cc2)C(=O)N[C@H](Cc2c[nH]c3ccccc23)C(=O)N[C@@H](CCCCN)C(=O)N[C@@H]([C@@H](C)O)C(=O)N1)C(=O)O (some centres unmarked) [[^68Ga]Ga‐9, metal not drawn]	–	29.0±3.5	-4.11 ± 0.11
C[C@@H](O)[C@H](NC(=O)[C@@H]1CSSC[C@H](NC(=O)[C@@H](Cc2ccccc2)NC(=O)CCC(C(=O)O)N2CCN3CCN(CCN(CC(=O)O)CC3)CC2)C(=O)N[C@@H](Cc2ccc(O)cc2)C(=O)N[C@H](Cc2c[nH]c3ccccc23)C(=O)N[C@@H](CCCCN)C(=O)N[C@@H]([C@@H](C)O)C(=O)N1)C(=O)O (some centres unmarked) [[^68Ga]Ga‐11, metal not drawn]	–	15.7±3.6	-3.02 ± 0.08
